Measured values from ChEMBL document CHEMBL4393735, “Molecular modelling, synthesis, and biological evaluations of a 3,5-disubstituted isoxazole fatty acid analogue as a PPARα-selective agonist” (Bioorg Med Chem, 2019).
Active and inactive are the calls of the source.

Tests used:
[1] = molecular target: T1, Peroxisome proliferator-activated receptor alpha (Homo sapiens) (UniProt Q07869); test: Agonist activity at PPARalpha in human Huh7 cells assessed as activation of CPT1A mRNA expression at 50 uM measured after 18 hrs by qRT-PCR analysis; assay type: cell-based
T1 sequence (whole entry): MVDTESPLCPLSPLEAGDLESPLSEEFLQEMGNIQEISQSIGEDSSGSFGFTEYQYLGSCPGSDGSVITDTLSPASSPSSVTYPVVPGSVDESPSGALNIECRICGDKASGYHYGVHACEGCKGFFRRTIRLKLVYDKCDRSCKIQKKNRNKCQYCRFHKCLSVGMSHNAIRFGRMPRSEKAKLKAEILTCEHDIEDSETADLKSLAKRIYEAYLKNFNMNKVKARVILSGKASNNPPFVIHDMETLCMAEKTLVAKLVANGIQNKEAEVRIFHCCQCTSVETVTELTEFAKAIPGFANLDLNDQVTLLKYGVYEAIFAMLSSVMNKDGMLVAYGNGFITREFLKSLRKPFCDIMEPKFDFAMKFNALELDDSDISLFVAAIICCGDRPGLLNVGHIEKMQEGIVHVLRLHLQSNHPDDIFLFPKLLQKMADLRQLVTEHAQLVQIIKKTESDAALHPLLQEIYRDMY
How it was run: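 Treatment for 18 h at 50 μM (or 1 μM for the 1 μM agents), DMSO vehicle. Harvested for qPCR. mRNA normalized to TBP by the comparative threshold method, expressed relative to DMSO control. Two biological replicates run in duplicate, mean ± SEM. Primary hepatocytes came from male C57BL/6N mice aged 7–8 weeks, isolated by portal-vein perfusion and digestion, seeded on collagen I and used on day 2. HuH-7 cells were kept in DMEM with 10% FBS and ITS.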

SGBS [2] = test: Upregulation of ANGPTL4 gene expression in human preadipocyte derived from Simpson-Golabi-Behmel syndrome (SGBS) patient at 25 uM measured for 12 days by qRT-PCR analysis; assay type: functional, cell-based
How it was run: (§1)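 SGBS cells were differentiated with serum-free induction medium containing 25 μM test agent, 2 μM rosiglitazone or 0.1% DMSO from day 0. IBMX and dexamethasone were removed on day 4 and medium was renewed on day 8. RNA was taken on days 0, 4, 8 and 12 for qPCR, normalized to TBP and to day 0. At least three biological replicates in duplicate, two-way ANOVA with Bonferroni.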

[3] = molecular target: T2, Peroxisome proliferator-activated receptor gamma (Homo sapiens) (UniProt P37231); test: Agonist activity at full length human FLAG-tagged GAL4-DBD fused PPARgamma LBD (205 to 505 residues) expressed in COS1 cells transfected with hRXRalpha and hPLIN1-driven reporter assessed as PLIN1 mRNA level at 50 uM measured after 18 hrs by dual luciferase reporter gene assay; assay type: cell-based
T2 sequence (whole entry): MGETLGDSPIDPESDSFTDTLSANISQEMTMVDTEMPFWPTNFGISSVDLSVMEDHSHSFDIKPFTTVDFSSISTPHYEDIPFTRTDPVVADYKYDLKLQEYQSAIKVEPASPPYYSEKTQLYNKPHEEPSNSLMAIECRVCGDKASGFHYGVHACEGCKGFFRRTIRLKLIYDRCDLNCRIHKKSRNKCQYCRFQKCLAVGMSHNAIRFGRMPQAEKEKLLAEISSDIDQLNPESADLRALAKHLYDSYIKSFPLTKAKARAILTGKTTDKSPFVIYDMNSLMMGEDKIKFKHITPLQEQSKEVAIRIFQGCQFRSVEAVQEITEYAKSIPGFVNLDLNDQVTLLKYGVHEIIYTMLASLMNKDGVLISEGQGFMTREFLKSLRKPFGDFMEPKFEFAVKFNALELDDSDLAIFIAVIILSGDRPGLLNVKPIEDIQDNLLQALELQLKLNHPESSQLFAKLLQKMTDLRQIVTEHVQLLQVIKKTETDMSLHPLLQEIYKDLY
How it was run: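 COS-1 cells were transfected with full-length human PPARα (or PPARγ) plus RXRα expression plasmids, with a wild-type or PPRE-mutated CPT1A-intronic (or PLIN1) luciferase reporter and pRL-CMV. Cells were treated with 50 μM in 0.1% DMSO (final) for 18 h. Dual-luciferase read-out normalized to DMSO control. Three biological replicates in quadruplicate, mean ± SEM.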

SGBS [4] = test: Induction of adipocyte differentiation in human preadipocyte derived from Simpson-Golabi-Behmel syndrome (SGBS) patient assessed as lipid accumulation at 25 uM measured for 12 days by Oil red O staining based microscopic analysis; assay type: functional, cell-based
How it was run: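 Differentiation of SGBS preadipocytes was started in serum-free medium with transferrin, insulin, T3, hydrocortisol, IBMX and dexamethasone, plus 25 μM test agent, 2 μM rosiglitazone or 0.1% DMSO. On day 4 medium was switched to lack IBMX and dexamethasone, and it was renewed on day 8. Cells were fixed with 4% PFA and stained with 0.3% Oil Red O on days 0, 4, 8 and 12, then photographed.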

COS-1 [5] = test: Cytotoxicity against African green monkey COS1 cells assessed as reduction in cell viability at 10^-3 M by LDH release assay relative to control; assay type: cell-based; conditions: chlorocebus aethiops, cos-1, 1000 µM
How it was run: (§2)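 COS-1 cells were treated across the same concentration series as the GAL4 dose-response runs. Cytotoxicity was measured as LDH released into medium (absorbance 492/750 nm) and by XTT viability assay (absorbance 450/690 nm). Results expressed relative to control.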

COS-1 [6] = test: Cytotoxicity against African green monkey COS1 cells assessed as reduction in cell viability at 10^-4 M by LDH release assay; assay type: cell-based; conditions: chlorocebus aethiops, cos-1, 100 µM; how it was run: as §2
SGBS [7] = test: Upregulation of CD36 gene expression in human preadipocyte derived from Simpson-Golabi-Behmel syndrome (SGBS) patient at 25 uM measured for 12 days by qRT-PCR analysis; assay type: functional, cell-based; how it was run: as §1
[8] = molecular target: T3, Peroxisome proliferator-activated receptor alpha (Homo sapiens, UniProt Q07869); test: Agonist activity at full length human FLAG-tagged GAL4-DBD fused PPARalpha LBD (168 to 468 residues) expressed in COS1 cells measured after 18 hrs by dual luciferase reporter gene assay; assay type: cell-based
T3 sequence (Q07869 whole entry): T1 sequence (whole entry)
How it was run: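 Dose-response in COS-1 cells transfected with GAL4-DBD–human PPARα or PPARγ LBD, a 5×UAS-SV40 firefly reporter and pRL-CMV. Cells were treated with increasing concentrations in 0.1% DMSO (final) 6 h post-transfection, then for 18 h. Firefly/Renilla ratio, normalized to GAL4-only activity. EC50 was taken from a sigmoidal dose-response fit. At least three independent transfections in quadruplicate.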

SGBS [9] = test: Upregulation of CEBPA gene expression in human preadipocyte derived from Simpson-Golabi-Behmel syndrome (SGBS) patient at 25 uM measured for 12 days by qRT-PCR analysis; assay type: functional, cell-based; how it was run: as §1

For CCCCCCCc1cc(CCCCCC(=O)O)no1, the Activity [1] was “Active”, the Activity (SGBS [2]) was “Active” and the Activity [3] was “inactive”. For the same compound, the Activity (SGBS [4]) was “Active”, the Activity (COS-1 [5]) was 60% and the Activity (COS-1 [6]) was “Toxic”. For the same compound, the Activity (SGBS [7]) was “Active”, the EC50 [8] was 47 µM and the Activity (SGBS [9]) was “Active”.
